# Screening results as filed in PubChem BioAssay.
# Hits are enriched below; roughly 1.7% of the tested compounds scored in any of these assays.
# Rpn11 block – Rpn11 (human) deubiquitinase inhibition. O00487. human 26S proteasome, Ub4-pepOG fluorescence polarization; 20S core pre-blocked with epoxomicin. inhibition, % at 20 µM. 0.59% of 360,000 active. AID 588493;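 active means inhibition at 20 µM, scaled to each plate's controls, above about 33%, limit read from the data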
# Target sequence (O00487 whole entry, looked up): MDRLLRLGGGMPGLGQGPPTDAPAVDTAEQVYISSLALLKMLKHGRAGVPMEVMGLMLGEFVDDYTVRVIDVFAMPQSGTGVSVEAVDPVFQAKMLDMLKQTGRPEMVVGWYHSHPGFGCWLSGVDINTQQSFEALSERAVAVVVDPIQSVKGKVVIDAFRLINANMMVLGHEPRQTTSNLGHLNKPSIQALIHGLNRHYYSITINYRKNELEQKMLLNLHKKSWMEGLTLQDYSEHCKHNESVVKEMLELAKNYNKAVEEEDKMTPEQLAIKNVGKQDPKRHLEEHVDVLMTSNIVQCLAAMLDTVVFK
# PLC-beta3 inh – inhibitors of human phospholipase C beta3 | Purified PLC-beta3, fluorogenic substrate, fluorescence | inhibition, % at 12.2 µM | 0.18% of 370,000 active | AID 720704; in the data active means inhibition above about 11%
# PLC-gamma1 inh – blocks human PLC-gamma1 enzyme activity; P19174; purified PLC-gamma1, fluorogenic substrate, fluorescence; inhibition, % at 12.2 µM; 0.84% of 370,000 active; AID 720700; in the data active means inhibition above about 9.5%
# UCH37 DUB inh – blocks the human deubiquitinase UCH37; Q9Y5K5; purified proteasome/UCH37, Ub-AMC cleavage fluorescence; inhibition, % (test concentration not listed); 0.33% of 330,000 active; AID 588478;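 active means mean inhibition over replicate wells above about 20%, limit read from the data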
#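 Material: Human UCH37 enzyme supplied as purified proteasome complex | Schedule: 30 min compound-proteasome preincubation then 25 min substrate reaction, room temperature | Detection: AMC fluorescence from Ub-AMC cleavage, excitation 355 nm, emission 460 nm | Benchmarks: Wells without proteasome as full block, compound-free enzyme plus substrate as uninhibited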
# Rpn11 inh conf – confirmation of human proteasome Rpn11 inhibitors | inhibition, % at 20 µM | 29% of 1,900 active | purified human 26S proteasome, Ub4-pepOG fluorescence polarization; proteasome pretreated with epoxomicin | shares compounds with Rpn11 block | AID 602318
# MMP-2 inh – MMP-2 (human) inhibition counter-screen; shares compounds with Rpn11 block; recombinant MMP-2, FRET peptide cleavage fluorescence; inhibition, % at 20 µM; 4% of 1,900 active; AID 602330;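 further: human MMP-2 activated beforehand with APMA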
# Thrombin inh – counter-screen for RPN11 inhibitors: inhibition of bovine thrombin; 13% of 1,900 active; bovine thrombin cleavage of Ub4-pepOG, fluorescence polarization; shares compounds with Rpn11 block; inhibition, % at 20 µM; AID 602333;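 active means mean inhibition at least 40% at 20 µM, or signal 3 deviations below plate average, so some actives read negative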
# A number is an active result; . = inactive; / = not tested or not shown; + = active, no number. Unless noted, no stated cut-off is given here; in the data, active means inhibition above about 40%; inactive means the rest.
SMILES,Rpn11 block,PLC-beta3 inh,PLC-gamma1 inh,UCH37 DUB inh,Rpn11 inh conf,MMP-2 inh,Thrombin inh
COc1ccc(C=NN2C(=O)CSC2=S)cc1,/,/,/,.,/,/,/
COC(=O)c1ccc2c(c1)NC(=O)C(N(CC(C)C)CC(C)C)S2 (stereo not drawn),48,.,.,.,.,.,.
O=C(/C=C\Nc1ccc2c(c1)OCO2)c1ccc(Cl)s1,36,.,.,.,.,.,.
Cc1cc(NC(=O)CCC(=O)N(c2ccccc2)C(C(=O)NC2CCCC2)c2ccccc2)no1 (stereo not drawn),44,.,.,.,.,.,.
NC1=NC(=O)/C(=C/c2cn(CCC(=O)O)nc2-c2ccc(F)cc2)S1,.,.,.,.,/,/,/
S=c1[nH]nc(C2CCCCC2)n1N=Cc1ccccc1,/,/,/,.,/,/,/
CC(=O)Nc1ccc(C(=O)Nc2cccc(-c3cnc4ccccc4n3)c2)cc1,+,.,.,.,.,.,.
Cc1cc(C(C#N)c2ccc(Cl)cc2)c(Cl)cc1NC(=O)c1cc(I)cc(I)c1O (stereo not drawn),47,.,.,.,.,.,.
Cc1cc[n+](-c2[nH]c(=O)sc2/C=N/NC([S-])=Nc2ccccc2)cc1,.,.,.,/,/,/,/
CCN(CC)c1nc2cc(C)ccc2cc1/C=C(\C#N)C(N)=O,49.0,.,.,.,.,.,.
O=C1C2C3C=CC(C3)C2C(=O)N1c1cccc(-c2nc3ccccc3o2)c1 (stereo not drawn),54,.,.,.,.,.,.
O=C(N/N=C/c1cc([N+](=O)[O-])ccc1Cl)c1ccc2nc[nH]c2c1,69,.,.,/,.,.,.
COc1cc(C=NNc2ccc([N+](=O)[O-])cc2S(=O)(=O)N2CCOCC2)cc(OC)c1OC,/,/,/,.,/,/,/
COc1ccc(N2C(=O)c3ccccc3NC23CCCC3)cc1,36.7,.,.,.,.,.,.
CCCCn1c(O)c(/C=C2\C=Nc3ccccc32)c(=O)[nH]c1=O,42.4,.,.,/,50.8,.,.
CC(=NNC(=O)c1cc(C)oc1C)c1ccc(N2CCOCC2)cc1,/,/,/,.,/,/,/
CC(=O)N1CCC2(CC1)CC(=NNC(=S)Nc1ccc(C)cc1)c1cc(O)ccc1O2,/,/,/,.,/,/,/
NC1=NC(=O)/C(=C/c2cn(CCC(=O)O)nc2-c2ccc(Cl)cc2)S1,43,.,.,.,46,.,.
CCN(CC)S(=O)(=O)c1ccc(NN=Cc2ccc(O)cc2)nc1,/,/,/,.,/,/,/
CN(C)C(=O)CSc1cccc2cccnc12,69,.,.,.,.,.,.
CCN1/C(=C\C=C2\C(=O)N(C)C(=S)N2C)Sc2ccccc21,55,.,.,.,.,.,.
CCC(CC)c1nc2cc(OC)c(OC)cc2c(=O)o1,+,.,.,.,.,.,.
COc1cc(/C=N/NC(=O)c2cncc(Br)c2)cc([N+](=O)[O-])c1O,68,.,.,/,.,.,.
N#C/C(=C\c1cn(CCOc2ccccc2)c2ccccc12)C(=O)NCc1ccco1,36,.,.,.,.,.,.
COc1ccc2c(C)cc(SCC(=O)NC3CCCCC3)nc2c1,.,.,.,.,/,/,/
SMILES,Rpn11 block,PLC-beta3 inh,PLC-gamma1 inh,UCH37 DUB inh,Rpn11 inh conf,MMP-2 inh,Thrombin inh
O=C(COc1cccc(Cl)c1)NN=Cc1cc2ccccc2nc1Cl,/,/,/,.,/,/,/
CC(=O)C1=C(O)C(=CC=Cc2ccccc2)OC1=O,41,.,.,/,43,.,.
COc1ccccc1N(CC(=O)Nc1cccc(C(F)(F)F)c1)S(C)(=O)=O,.,.,.,.,/,/,/
O=C(Nc1ccc(S(=O)(=O)Nc2ccccc2)cc1)C1COc2ccccc2O1 (stereo not drawn),62,.,.,.,.,.,.
Cc1cc(NC(=O)c2ccc(Cl)cc2)c(C)cc1O,.,.,.,.,/,/,/
COc1ccc(C=NNC(=O)c2nn(C)cc2Cl)cc1CN1CCOCC1,/,/,/,.,/,/,/
O=C1NC(=S)S/C1=C/c1ccc(OC(=O)c2ccco2)cc1,/,.,.,/,/,/,/
